ChEMBL document CHEMBL1140589, “Dipeptidyl-alpha,beta-epoxyesters as potent irreversible inhibitors of the cysteine proteases cruzain and rhodesain” (Bioorg Med Chem Lett, 2007)
pIC50: −log10 of the molar value.

Experiments:
[1] = molecular target: Cruzipain (Trypanosoma cruzi) (UniProt P25779); assay: Ratio of kinact to ki for cruzain; parameters: unit not given here
How it was run: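 Continuous assay: enzyme was added by the instrument to inhibitor dilutions with Z-Phe-Arg-AMC in pH 5.5 acetate/DTT buffer while fluorescence was recorded. Progress curves were followed 5 min at 25 °C over a 10-fold dilution range of inhibitor. kobs came from pseudo-first-order fits. For hyperbolic kobs dependence, kinact and Ki were fitted by nonlinear regression to a two-step irreversible mechanism with substrate correction.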

Cruzipain = Cruzipain (Trypanosoma cruzi, UniProt P25779); assay: (§1) Inhibition of cruzain
How it was run: (§2)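 Recombinant enzyme at 4 nM with Z-Phe-Arg-AMC substrate in buffer A (100 mM Na acetate pH 5.5, 5 mM DTT, 0.001% Triton X-100). Enzyme and inhibitor were preincubated 5 min at 25 °C, then substrate was added. Inhibitor serial dilutions were made in DMSO, 10–10,000 nM. IC50 was read directly from a semi-log plot of rate versus inhibitor concentration.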

[2] = system: Trypanosoma brucei brucei; assay: Antimicrobial activity against Trypanosoma brucei brucei; type: functional; parameters: concentration or dose not given beside the values
[3] = molecular target: Rhodesain (Trypanosoma brucei rhodesiense) (UniProt Q95PM0); assay: (§3) Inhibition of rhodesain; parameters: concentration or dose not given beside the values; conditions: concentration not given here; how it was run: as §2
[4] = (§4) Inhibition of Trypanosoma brucei brucei cathepsin B
How it was run: (§5)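 Recombinant T. brucei cathepsin B at 40 nM with Z-Phe-Arg-AMC in buffer A (100 mM Na acetate pH 5.5, 5 mM DTT, 0.001% Triton X-100). Enzyme was preincubated 5 min at 25 °C with inhibitor (500–10,000 nM, DMSO serial dilutions) before substrate addition. Cleavage was followed by fluorescence at ex 355/em 460 nm, 25 °C. IC50 was taken from a semi-log rate versus concentration plot.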

[5] = molecular target: Cruzipain (Trypanosoma cruzi) (UniProt P25779); assay: as §1; parameters: concentration or dose not given beside the values; conditions: concentration not given here; how it was run: as §2
[6] = system: Trypanosoma brucei brucei; assay: as §4; conditions: concentration not given here; how it was run: as §5
Rhodesain = Rhodesain (Trypanosoma brucei rhodesiense, UniProt Q95PM0); assay: as §3; how it was run: as §2
Chain of Rhodesain (Q95PM0 whole entry): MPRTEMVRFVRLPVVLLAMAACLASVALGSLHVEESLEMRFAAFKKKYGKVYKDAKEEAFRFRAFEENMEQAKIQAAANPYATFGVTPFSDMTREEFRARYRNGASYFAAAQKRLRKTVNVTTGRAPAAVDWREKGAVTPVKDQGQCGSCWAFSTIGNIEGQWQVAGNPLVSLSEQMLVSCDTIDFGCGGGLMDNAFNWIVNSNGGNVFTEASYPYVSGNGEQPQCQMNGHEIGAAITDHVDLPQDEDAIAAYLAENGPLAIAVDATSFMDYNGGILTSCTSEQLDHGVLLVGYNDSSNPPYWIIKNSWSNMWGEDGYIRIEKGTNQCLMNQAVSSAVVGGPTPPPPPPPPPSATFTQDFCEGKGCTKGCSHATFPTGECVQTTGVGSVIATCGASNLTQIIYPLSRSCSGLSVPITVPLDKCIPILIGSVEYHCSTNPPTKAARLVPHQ

Chain of Cruzipain (P25779 whole entry): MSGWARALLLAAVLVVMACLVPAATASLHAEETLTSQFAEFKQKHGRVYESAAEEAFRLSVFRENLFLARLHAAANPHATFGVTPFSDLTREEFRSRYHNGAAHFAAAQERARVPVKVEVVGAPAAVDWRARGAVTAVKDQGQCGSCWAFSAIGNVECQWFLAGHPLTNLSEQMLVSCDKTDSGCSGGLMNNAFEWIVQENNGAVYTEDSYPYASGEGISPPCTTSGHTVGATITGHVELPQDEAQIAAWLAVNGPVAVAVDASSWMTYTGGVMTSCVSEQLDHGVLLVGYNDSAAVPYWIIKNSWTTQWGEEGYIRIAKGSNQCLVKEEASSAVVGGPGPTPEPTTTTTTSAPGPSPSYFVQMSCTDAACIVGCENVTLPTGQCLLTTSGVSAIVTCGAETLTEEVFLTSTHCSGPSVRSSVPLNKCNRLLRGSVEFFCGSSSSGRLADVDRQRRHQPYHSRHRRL
Chain of Cruzipain (Trypanosoma cruzi) (P25779 123-467 limits assumed): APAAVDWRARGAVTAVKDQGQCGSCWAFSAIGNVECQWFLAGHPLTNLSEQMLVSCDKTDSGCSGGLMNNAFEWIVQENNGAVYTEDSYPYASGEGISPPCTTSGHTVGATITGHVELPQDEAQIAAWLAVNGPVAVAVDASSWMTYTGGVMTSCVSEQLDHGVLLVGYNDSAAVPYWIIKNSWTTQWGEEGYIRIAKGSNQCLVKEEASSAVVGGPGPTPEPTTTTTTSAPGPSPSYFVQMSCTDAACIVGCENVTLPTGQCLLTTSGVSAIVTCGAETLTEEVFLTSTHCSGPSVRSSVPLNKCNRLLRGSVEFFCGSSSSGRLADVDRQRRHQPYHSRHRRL
Chain of Rhodesain (Trypanosoma brucei rhodesiense) (Q95PM0 1-450): as the sequence (Q95PM0 whole entry) above

For O=C(N[C@@H](Cc1ccccc1)C(=O)N[C@@H](CCc1ccccc1)C(=O)[C@H]1CO1)OCc1ccccc1, the Ratio [1] was 128000 and the pIC50 (Cruzipain) was < 6.00.

In the case of CC(C)CCNC(=O)[C@H](CC(C)C)NC(=O)[C@H]1OC1C(=O)O (single isomer, unassigned), the Ratio [1] was 70600.

With CN1CCN(C(=O)N[C@@H](Cc2ccccc2)C(=O)N[C@H](/C=C/S(=O)(=O)c2ccccc2)CCc2ccccc2)CC1 [K-777] the Inhibition [2] was 99%, the inhibition [3] was 72% and the pIC50 [4] was 5.70. For the same compound, the inhibition [5] was 100%.

CCOC(=O)[C@H]1O[C@H]1[C@H](O)[C@H](CCc1ccccc1)NC(=O)[C@H](Cc1ccccc1)NC(=O)OCc1ccccc1 gave an Inhibition [2] of -37%, an inhibition [3] of -4% and an inhibition [6] of 6%. The inhibition [5] was 5%.

Compound CCOC(=O)[C@H]1O[C@H]1C(=O)[C@H](CCc1ccccc1)NC(=O)[C@H](Cc1ccccc1)NC(=O)OCc1ccccc1 has an Inhibition [2] of 42%, a pIC50 (Rhodesain) of 8.46 and an inhibition [3] of 98%. For the same compound, the pIC50 [4] was < 6.00, the inhibition [6] was 51% and the Ratio [1] was 82900. It also gave a pIC50 (Cruzipain) of 7.70 and an inhibition [5] of 93%.

With CCOC(=O)[C@@H]1O[C@H]1[C@@H](O)[C@H](CCc1ccccc1)NC(=O)[C@H](Cc1ccccc1)NC(=O)OCc1ccccc1 the Inhibition [2] was 17%, the inhibition [3] was 3% and the inhibition [6] was 3%. It also gave an inhibition [5] of 1%.

In the case of O=C(N[C@@H](Cc1ccccc1)C(=O)N[C@@H](CCc1ccccc1)C(=O)[C@@H]1CO1)OCc1ccccc1, the Ratio [1] was 330000 and the pIC50 (Cruzipain) was 8.00.

Work on CCOC(=O)[C@@H]1O[C@@H]1C(=O)[C@H](CCc1ccccc1)NC(=O)[C@H](Cc1ccccc1)NC(=O)OCc1ccccc1 yielded an Inhibition [2] of -2%, a pIC50 (Rhodesain) of 7.52 and an inhibition [3] of 80%. For the same compound, the pIC50 [4] was 6.40, the inhibition [6] was 47% and the Ratio [1] was 25200. For the same compound, the pIC50 (Cruzipain) was 7.30 and the inhibition [5] was 55%.
